Source: ChEMBL document CHEMBL4354863, “Discovery of Novel Allosteric Inhibitors of Deoxyhypusine Synthase” (J Med Chem, 2020)

Experiments:
Deoxyhypusine synthase [1] = target: T1, Deoxyhypusine synthase (Homo sapiens, UniProt P49366); assay: (§1) Inhibition of human N-terminal His6-tagged TEV protease site linked DHPS expressed in Escherichia coli BL21 (DE3) assessed as reduction in radiolabelled amino-butylidene incorporation in eIF5A using [3H]Spermidine trichloride as substrate after 90 to 120 mins in presence of eIF5A and 14 uM NAD+ by Topcount scintillation counting method
T1 sequence (P49366 whole entry): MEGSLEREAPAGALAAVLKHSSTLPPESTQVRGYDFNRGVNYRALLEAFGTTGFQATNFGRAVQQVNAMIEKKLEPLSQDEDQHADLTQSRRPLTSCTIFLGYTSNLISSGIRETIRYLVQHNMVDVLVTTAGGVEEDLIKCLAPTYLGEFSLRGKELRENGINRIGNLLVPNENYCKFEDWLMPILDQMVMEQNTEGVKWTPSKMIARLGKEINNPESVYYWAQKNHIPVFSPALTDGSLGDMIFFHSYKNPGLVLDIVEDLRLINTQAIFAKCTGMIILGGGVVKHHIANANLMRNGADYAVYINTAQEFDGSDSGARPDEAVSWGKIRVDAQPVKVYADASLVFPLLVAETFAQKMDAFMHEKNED
How it was run: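 Reaction run 120 min at room temperature, quenched with GC-7, and bound to streptavidin plates for 90–120 min. Plates washed and scintillation-counted. IC50 with 95% CI from nonlinear regression of percent inhibition.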

Deoxyhypusine synthase [2] = target: T1, Deoxyhypusine synthase; assay: as §1, with “Competitive inhibition” for “Inhibition”, “using 2 uM of” for “using”, “250” for “14”
How it was run: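 Human DHPS (His-tagged, tag removed with TEV, purified by Ni-affinity and size exclusion), 24 nM, with 1 µM eIF5A, 2 µM [³H]-spermidine (38.5 Ci/mmol) and 250 µM NAD⁺ (×18 Km). Reaction run 120 min at room temperature, stopped with GC-7, and captured on streptavidin plates for 90–120 min. Plates washed with PBS and counted by scintillation. IC50 from nonlinear regression of percent inhibition.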

Deoxyhypusine synthase [3] = target: T1, Deoxyhypusine synthase; assay: as §1, with “Competitive inhibition” for “Inhibition”, “using 100 uM of” for “using”
How it was run: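 Human DHPS expressed in E. coli, Ni-affinity purified, His-tag removed by TEV protease, then size-exclusion purified; 24 nM enzyme. Run with 1 µM eIF5A, 14 µM NAD+, 100 µM [3H]-spermidine (high-spermidine condition), 1 mM DTT, 50 mM Tris-HCl pH 8.0, 120 min at room temperature. Stopped with GC-7, captured on streptavidin plates, PBS-washed, scintillation counted. IC50 from nonlinear regression, 95% CI.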

Row | IC50 (Deoxyhypusine synthase [1]) [µM] | IC50 (Deoxyhypusine synthase [2]) [µM] | IC50 (Deoxyhypusine synthase [3]) [µM] | SMILES
1 | > 100 |  |  | O=C(Nc1cccc2[nH]ccc12)c1cc2cc(Br)ccc2s1
2 | 0.43 |  |  | N#Cc1ccc2cc(C(=O)Nc3cccc4[nH]ccc34)sc2c1
3 | 0.092 |  |  | O=C(Nc1cccc2[nH]ccc12)c1cc2ccc(I)cc2s1
4 | 22 |  |  | CC(C)(C)c1ccc(C(=O)Nc2cccc3[nH]ncc23)cc1
5 | 0.84 | 38 |  | CC(C)(C)c1ccc(C(=O)Nc2cccc3[nH]ccc23)cc1
6 | 42 |  |  | CC(C)(C)c1ccc(C(=O)Nc2cccc3c2CC(=O)N3)cc1
7 | 0.12 |  |  | O=C(Nc1cccc2[nH]ccc12)c1cc2ccc(Cl)cc2s1
8 | > 100 |  |  | O=C(Nc1cccc2[nH]ccc12)c1ccccc1
9 | > 100 |  |  | CC(C)(C)c1ccc(C(=O)Nc2cccc3c2CCN3)cc1
10 | > 100 |  |  | O=C(Nc1cccc2[nH]ccc12)c1ccc2ccccc2c1
11 | 0.14 | 0.5 |  | N=C(N)NCCCCCCCN
12 | 11 |  |  | NC(=O)c1ccc2cc(C(=O)Nc3cccc4[nH]ccc34)sc2c1
13 | > 100 |  |  | CC(C)(C)c1ccc(NC(=O)Nc2cccc3[nH]ccc23)cc1
14 | 99 |  |  | CC(C)(C)c1ccc(NC(=O)c2cccc3[nH]ccc23)cc1
15 | > 100 |  |  | O=C(Nc1cccc2[nH]ccc12)c1cc2ccccc2o1
16 | > 100 |  |  | CC(C)(C)c1ccc(S(=O)(=O)Nc2cccc3[nH]ccc23)cc1
17 | > 100 |  |  | CC(C)(C)c1ccc(C(=O)Nc2cccc3cn[nH]c23)cc1
18 | 2.3 |  |  | O=C(Nc1cccc2[nH]ccc12)c1cc2ccccc2s1
19 | 0.062 | 56 | 6.9 | O=C(Nc1cccc2[nH]ccc12)c1cc2ccc(Br)cc2s1
20 | > 100 |  |  | O=C(Nc1cccc2[nH]ccc12)c1cc2cccc(Br)c2s1
21 | 5.4 |  |  | CC(C)(C)c1ccc2cc(C(=O)Nc3cccc4[nH]ccc34)sc2c1
